Test results reported in ChEMBL document CHEMBL1139054, “Indanylacetic acid derivatives carrying aryl-pyridyl and aryl-pyrimidinyl tail groups--new classes of PPAR gamma/delta and PPAR alpha/gamma/delta agonists” (Bioorg Med Chem Lett, 2007).
Calls of active or inactive are those of the source. No cut-off for these calls is given here.

Experiments:
[1] = target: T1, Peroxisome proliferator-activated receptor gamma (Mus musculus, UniProt P37238); test: Agonist activity at PPARgamma in mouse 3T3-L1 cells by IRBA; assay type: functional, cell-based
T1 sequence (P37238 whole entry): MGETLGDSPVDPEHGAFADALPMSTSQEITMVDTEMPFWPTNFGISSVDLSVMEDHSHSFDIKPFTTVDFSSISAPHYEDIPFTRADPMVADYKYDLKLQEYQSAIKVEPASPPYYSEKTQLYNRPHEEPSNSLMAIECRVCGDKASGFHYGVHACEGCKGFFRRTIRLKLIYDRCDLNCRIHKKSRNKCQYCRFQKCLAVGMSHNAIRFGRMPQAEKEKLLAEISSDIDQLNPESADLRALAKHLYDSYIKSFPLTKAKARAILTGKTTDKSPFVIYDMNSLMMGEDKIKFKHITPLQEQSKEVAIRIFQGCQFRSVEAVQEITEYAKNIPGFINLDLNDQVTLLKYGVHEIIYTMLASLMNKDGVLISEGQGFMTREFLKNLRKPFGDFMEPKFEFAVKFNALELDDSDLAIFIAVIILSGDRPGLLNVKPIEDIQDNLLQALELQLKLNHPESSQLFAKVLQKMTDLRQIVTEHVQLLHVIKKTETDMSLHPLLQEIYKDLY

[2] = target: T2, Peroxisome proliferator-activated receptor alpha (Homo sapiens, UniProt Q07869); test: Agonist activity at human PPARalpha by FRET assay; assay type: functional
T2 sequence (Q07869 whole entry): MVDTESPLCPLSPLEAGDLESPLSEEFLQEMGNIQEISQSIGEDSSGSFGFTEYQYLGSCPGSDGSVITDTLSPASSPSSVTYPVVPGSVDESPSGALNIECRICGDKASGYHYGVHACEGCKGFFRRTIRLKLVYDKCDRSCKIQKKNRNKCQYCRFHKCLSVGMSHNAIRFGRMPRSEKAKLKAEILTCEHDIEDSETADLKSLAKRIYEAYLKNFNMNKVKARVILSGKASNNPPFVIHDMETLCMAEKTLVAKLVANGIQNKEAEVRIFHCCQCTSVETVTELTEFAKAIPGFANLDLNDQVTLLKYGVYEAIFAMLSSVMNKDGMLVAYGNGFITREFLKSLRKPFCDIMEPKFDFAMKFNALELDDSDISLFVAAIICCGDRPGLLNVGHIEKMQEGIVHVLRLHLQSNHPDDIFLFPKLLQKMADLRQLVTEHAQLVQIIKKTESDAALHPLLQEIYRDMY
Method in brief: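 Human PPARα ligand-binding domain (GST-tagged) incubated with compound, europium-labeled anti-GST antibody, biotinylated coactivator-binding peptide and streptavidin-APC. FRET read at excitation 340 nm, emission 615 and […]. Means of at least two experiments.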

[3] = target: T3, Peroxisome proliferator-activated receptor delta (Homo sapiens, UniProt Q03181); test: Agonist activity at human PPARdelta by FRET assay; assay type: functional
T3 sequence (Q03181 whole entry): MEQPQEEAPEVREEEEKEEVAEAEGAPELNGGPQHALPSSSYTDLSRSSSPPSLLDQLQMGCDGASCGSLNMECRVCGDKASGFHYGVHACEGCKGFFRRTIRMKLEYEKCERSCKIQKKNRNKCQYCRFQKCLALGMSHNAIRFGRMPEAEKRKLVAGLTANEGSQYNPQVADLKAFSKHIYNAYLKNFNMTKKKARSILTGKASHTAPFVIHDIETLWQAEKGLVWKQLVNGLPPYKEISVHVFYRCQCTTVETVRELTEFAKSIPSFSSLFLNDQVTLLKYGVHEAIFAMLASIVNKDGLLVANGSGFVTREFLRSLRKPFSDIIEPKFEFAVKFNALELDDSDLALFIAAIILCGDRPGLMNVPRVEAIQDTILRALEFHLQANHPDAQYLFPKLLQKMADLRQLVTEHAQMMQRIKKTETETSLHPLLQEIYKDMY

[4] = target: T3, Peroxisome proliferator-activated receptor delta; test: Activity at human PPARdelta expressed in CV1 cells by GAL4 transactivation assay; assay type: cell-based, CV-1
Method in brief: (§1)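 GAL4 transactivation in CV-1 cells (2.8 × 10⁴ per well, grown overnight in 10% FBS medium). Cells transiently transfected (Lipofectamine/Plus) with Gal4/PPAR-LBD fusion, UAS/firefly luciferase and Renilla luciferase plasmids. After overnight culture in charcoal/dextran-treated 10% FBS medium, compound added for 24 h. Dual luciferase read-out; EC50 from dose–response curve; means of at least two experiments.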

[5] = target: T2, Peroxisome proliferator-activated receptor alpha; test: Activity at human PPARalpha expressed in CV1 cells by GAL4 transactivation assay; assay type: cell-based, CV-1; method in brief: as §1
[6] = target: T4, Peroxisome proliferator-activated receptor alpha (Mus musculus, UniProt P23204); test: Activity at mouse PPARalpha expressed in CV1 cells by GAL4 transactivation assay; assay type: cell-based, CV-1; method in brief: as §1
T4 sequence (P23204 whole entry): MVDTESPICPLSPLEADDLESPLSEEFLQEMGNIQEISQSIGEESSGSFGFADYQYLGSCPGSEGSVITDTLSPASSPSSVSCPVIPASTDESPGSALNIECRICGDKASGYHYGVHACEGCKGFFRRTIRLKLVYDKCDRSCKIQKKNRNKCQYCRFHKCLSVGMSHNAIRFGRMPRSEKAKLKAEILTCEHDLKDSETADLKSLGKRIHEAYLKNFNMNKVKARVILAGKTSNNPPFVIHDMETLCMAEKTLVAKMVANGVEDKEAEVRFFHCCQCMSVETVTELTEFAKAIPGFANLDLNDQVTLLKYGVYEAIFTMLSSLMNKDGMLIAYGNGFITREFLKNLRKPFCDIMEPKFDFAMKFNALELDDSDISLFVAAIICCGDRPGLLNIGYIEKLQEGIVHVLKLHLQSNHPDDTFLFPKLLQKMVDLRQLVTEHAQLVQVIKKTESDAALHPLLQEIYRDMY

[7] = target: T5, Peroxisome proliferator-activated receptor delta (Mus musculus, UniProt P35396); test: Activity at mouse PPARdelta expressed in CV1 cells by GAL4 transactivation assay; assay type: cell-based, CV-1; method in brief: as §1
T5 sequence (P35396 whole entry): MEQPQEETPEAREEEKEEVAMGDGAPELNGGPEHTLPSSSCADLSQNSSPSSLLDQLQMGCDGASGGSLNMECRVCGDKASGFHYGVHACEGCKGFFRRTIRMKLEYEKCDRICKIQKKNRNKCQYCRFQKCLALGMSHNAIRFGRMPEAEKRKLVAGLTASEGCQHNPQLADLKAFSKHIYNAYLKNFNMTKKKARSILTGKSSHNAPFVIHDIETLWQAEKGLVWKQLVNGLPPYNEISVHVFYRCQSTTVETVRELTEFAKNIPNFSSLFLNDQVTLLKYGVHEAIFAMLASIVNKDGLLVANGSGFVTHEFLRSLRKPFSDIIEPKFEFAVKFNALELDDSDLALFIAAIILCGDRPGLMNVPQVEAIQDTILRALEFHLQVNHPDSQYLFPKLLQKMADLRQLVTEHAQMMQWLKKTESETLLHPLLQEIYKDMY

Rattus norvegicus [8] = test: AUC in rat at 3 mg/kg, po; assay type: ADME, organism-based, Plasma; parameters: dose 3 mg/kg, route oral; details: in vivo
[9] = Bioavailability in rat at 3 mg/kg, po; assay type: ADME, organism-based; details: in vivo
Mus musculus [10] = test: Reduction of triglycerides level in hApoA1 mouse at 30 mg/kg, po after 10 days; parameters: scale not given: the % may be the effect or the level left
Mus musculus [11] = test: Increase in HDL-cholesterol level in hApoA1 mouse at 30 mg/kg, po after 10 days
Rattus norvegicus [12] = test: Reduction of glucose level in Zucker fa/fa rat at 10 mg/kg after 10 days; assay type: functional, organism-based; parameters: dose 10 mg/kg
Mus musculus [13] = test: Reduction of plasma glucose level in db/db mouse at 10 mg/kg, po after 7 days; assay type: functional, organism-based; parameters: dose 10 mg/kg
Method in brief: (§2)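 Female db/db mice grouped by equal mean plasma glucose, then given compound orally once daily for 7 days in 0.5% methylcellulose in water; fed ad libitum. Plasma glucose measured about 24 h after the last dose. Percent change from drug = ((Tf/Ti)/(Vf/Vi) − 1) × 100, correcting for vehicle-group change.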

[14] = Cmax in rat at 3 mg/kg, po and 3 mg/kg, iv; assay type: ADME, organism-based; details: in vivo
Mus musculus [15] = test: Reduction of plasma glucose level in orally dosed db/db mouse after 7 days; assay type: functional; details: po, 168 h; method in brief: as §2
[16] = Half life in rat at 3 mg/kg, po; assay type: ADME, organism-based; parameters: dose 3 mg/kg, route oral; details: in vivo

SMILES	EC50 [1] [nM]	EC50 [2] [nM]	EC50 [3] [nM]	also measured
Cc1cnc(-c2ccccc2)nc1N(C)CCCOc1ccc2c(c1)CC[C@H]2CC(=O)O	678	6610	24	
Cc1nc(-c2ccc(OCCCOc3ccc4c(c3)CC[C@H]4CC(=O)O)nc2)sc1C	511	6780	5	
CCc1csc(-c2ccc(OCCCOc3ccc4c(c3)CC[C@H]4CC(=O)O)nc2)n1	264	421	3	
CCOc1csc(-c2ccc(OCCCOc3ccc4c(c3)CC[C@H]4CC(=O)O)nc2)n1	411	807	3	
Cc1cnc(-c2ccc(C(C)C)cc2)nc1N(C)CCCOc1ccc2c(c1)CC[C@H]2CC(=O)O	29	990	34	IC50 [4]: 49 nM; IC50 [5]: 237 nM; IC50 [6]: 2530 nM; IC50 [7]: 610 nM
CCOc1cccc(-c2ncc(C)c(N(C)CCCOc3ccc4c(c3)CC[C@H]4CC(=O)O)n2)c1	6930	3540	7	
CC(=O)c1sc(-c2ccc(OCCCOc3ccc4c(c3)CC[C@H]4CC(=O)O)nc2)nc1C	35	1390	9	IC50 [4]: 56 nM; AUC (Rattus norvegicus [8]): 26 µM·h; bioavailability [9]: 48%; Activity (Mus musculus [10]): -32%; Activity (Mus musculus [11]): 22%; IC50 [5]: > 6000 nM; Activity (Rattus norvegicus [12]): Active; Activity (Mus musculus [13]): Active; Cmax [14]: 2800 nM; ED50 (Mus musculus [15]): 6.7 mg/kg; half-life [16]: 5 h; IC50 [7]: 1390 nM
Cc1cccc(-c2ncc(C)c(N(C)CCCOc3ccc4c(c3)CC[C@H]4CC(=O)O)n2)c1	670	4390	41	
Cc1cnc(-c2cccc(Cl)c2)nc1N(C)CCCOc1ccc2c(c1)CC[C@H]2CC(=O)O	582	2370	23	
Cc1cnc(-c2ccc(C(C)(C)C)cc2)nc1N(C)CCCOc1ccc2c(c1)CC[C@H]2CC(=O)O	156	641	28	
CCc1ccc(-c2ncc(CC)c(N(C)CCCOc3ccc4c(c3)CC[C@H]4CC(=O)O)n2)cc1	950	120	2	

Continued, in another order:

EC50 [1] [nM]	EC50 [2] [nM]	EC50 [3] [nM]	SMILES	also measured
2800	1130	7	Cc1cnc(-c2ccc(Cl)cc2)nc1N(C)CCCOc1ccc2c(c1)CC[C@H]2CC(=O)O	
600	920	11	CCc1ccc(-c2nc(C)cc(N(C)CCCOc3ccc4c(c3)CC[C@H]4CC(=O)O)n2)cc1	
800	565	25	CCc1ccc(-c2nccc(N(C)CCCOc3ccc4c(c3)CC[C@H]4CC(=O)O)n2)cc1	
780	1150	9	Cc1ccc(-c2ncc(C)c(N(C)CCCOc3ccc4c(c3)CC[C@H]4CC(=O)O)n2)cc1	
237	6550	83	CC(=O)c1ccc(-c2ncc(C)c(N(C)CCCOc3ccc4c(c3)CC[C@H]4CC(=O)O)n2)cc1	
7010	1390	12	COc1ccc(-c2ncc(C)c(N(C)CCCOc3ccc4c(c3)CC[C@H]4CC(=O)O)n2)cc1	
860	2120	7	Cc1cnc(-c2ccc(F)cc2)nc1N(C)CCCOc1ccc2c(c1)CC[C@H]2CC(=O)O	
145	200	10	CCc1ccc(-c2ncc(C)c(N(C)CCCOc3ccc4c(c3)CC[C@H]4CC(=O)O)n2)cc1	IC50 [4]: 30 nM; IC50 [5]: 175 nM; IC50 [6]: 670 nM; IC50 [7]: 370 nM
360	425	16	CCc1ccc(-c2ncc(F)c(N(C)CCCOc3ccc4c(c3)CC[C@H]4CC(=O)O)n2)cc1	
161	3090	58	CCOc1ccc(-c2ncc(C)c(N(C)CCCOc3ccc4c(c3)CC[C@H]4CC(=O)O)n2)cc1	
